Data reported in ChEMBL document CHEMBL1145056, “Structure-activity relationships of novel cyclic alpha-MSH/beta-MSH hybrid analogues that lead to potent and selective ligands for the human MC3R and human MC5R” (J Med Chem, 2003).
Positions of bridges follow the written chain, without caps; N, C: chain ends. Non-standard residues stand in square brackets, D forms with d. Residues, ends and D or L forms follow the SMILES beside them. d2Nal = N[C@H](Cc1ccc2ccccc2c1)C(=O)O

How the values were obtained:
Melanocortin receptor 4 [1] = target: T1, Melanocortin receptor 4 (Homo sapiens, UniProt P32245); test: (§1) Effective concentration of peptide at 50% maximal cAMP generation; format: functional
Melanocortin receptor 3 [2] = target: T2, Melanocortin receptor 3 (Homo sapiens, UniProt P41968); test: as §1; format: functional
Outline: (§2)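 Receptor-transfected human MCR HEK293 cells were seeded at 50 000 cells/well 48 h before the assay. The reaction was stopped with ice-cold Tris/EDTA, and lysates were boiled 15 min. cAMP was measured by competitive binding kit.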

Melanocortin receptor 5 [3] = target: T3, Melanocortin receptor 5 (Homo sapiens, UniProt P33032); test: as §1; format: functional; outline: as §2
Melanocortin receptor 4 [4] = target: T1, Melanocortin receptor 4; test: Inhibition of human melanocortin 4 receptor
Melanocortin receptor 5 [5] = target: T3, Melanocortin receptor 5; test: Inhibition of human melanocortin 5 receptor
Melanocortin receptor 3 [6] = target: T2, Melanocortin receptor 3; test: Inhibition of human Melanocortin 3 receptor
Melanocortin receptor 5 [7] = target: T3, Melanocortin receptor 5; test: (§3) Effective concentration of peptide at 50% maximal cAMP generation (10e-10 to 10e-4 M); format: functional
Outline: as §2, with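 “assay. Cells were preincubated in EBSS with 0.5 mM IBMX for 1 min at 37 °C, then exposed to peptide (10^-10 to 10^-4 M) for 3 min at 37 °C.” for “assay.”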

Melanocortin receptor 4 [8] = target: T1, Melanocortin receptor 4; test: as §3; format: functional
Outline: as §2, with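 “assay. Cells were preincubated in EBSS with 0.5 mM IBMX for 1 min at 37 °C, then exposed to peptide (10^-10 to 10^-4 M) for 3 min at 37 °C.” for “assay.”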

Melanocortin receptor 4 [9] = target: T1, Melanocortin receptor 4; test: Inhibitory activity against human melanocortin receptor human Melanocortin 4 receptor was determined
Outline: (§4)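 Whole-cell competition binding in HEK293 cells stably transfected with human MCRs (CMVneo vector), 50 000 cells/well seeded 48 h before. Binding buffer: MEM, 25 mM HEPES pH 7.4, 0.2% BSA, 1,10-phenanthroline, leupeptin, bacitracin. Cells were incubated with unlabeled peptide (10^-10 to 10^-4 M) and 0.1386 nM [125I-Tyr2]-[Nle4,D-Phe7]α-MSH for 40 min at 37 °C, then washed, lysed (NaOH/Triton X-100) and gamma-counted.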

Melanocortin receptor 5 [10] = target: T3, Melanocortin receptor 5; test: Inhibitory activity against human melanocortin receptor human Melanocortin 5 receptor was determined; outline: as §4
Melanocortin receptor 3 [11] = target: T2, Melanocortin receptor 3; test: Inhibitory activity against human Melanocortin 3 receptor was determined; outline: as §4

T2 sequence (P41968 whole entry): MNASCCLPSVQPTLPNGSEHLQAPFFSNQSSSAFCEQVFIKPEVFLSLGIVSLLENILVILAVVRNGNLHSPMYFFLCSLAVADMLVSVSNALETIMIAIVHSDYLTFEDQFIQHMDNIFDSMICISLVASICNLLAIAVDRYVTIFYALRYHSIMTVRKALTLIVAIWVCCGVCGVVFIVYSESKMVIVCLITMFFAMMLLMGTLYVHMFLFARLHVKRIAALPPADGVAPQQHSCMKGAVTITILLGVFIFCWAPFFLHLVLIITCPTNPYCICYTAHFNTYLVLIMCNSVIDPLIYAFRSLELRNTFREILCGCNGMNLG
T1 sequence (P32245 whole entry): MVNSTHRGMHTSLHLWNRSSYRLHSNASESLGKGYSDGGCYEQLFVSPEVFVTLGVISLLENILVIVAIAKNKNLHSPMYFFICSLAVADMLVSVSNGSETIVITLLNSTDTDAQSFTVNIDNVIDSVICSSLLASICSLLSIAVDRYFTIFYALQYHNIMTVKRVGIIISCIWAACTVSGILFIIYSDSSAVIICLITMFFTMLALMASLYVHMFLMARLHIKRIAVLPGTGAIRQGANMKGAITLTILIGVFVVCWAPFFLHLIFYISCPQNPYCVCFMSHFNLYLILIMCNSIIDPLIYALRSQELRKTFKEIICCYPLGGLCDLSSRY
T3 sequence (P33032 whole entry): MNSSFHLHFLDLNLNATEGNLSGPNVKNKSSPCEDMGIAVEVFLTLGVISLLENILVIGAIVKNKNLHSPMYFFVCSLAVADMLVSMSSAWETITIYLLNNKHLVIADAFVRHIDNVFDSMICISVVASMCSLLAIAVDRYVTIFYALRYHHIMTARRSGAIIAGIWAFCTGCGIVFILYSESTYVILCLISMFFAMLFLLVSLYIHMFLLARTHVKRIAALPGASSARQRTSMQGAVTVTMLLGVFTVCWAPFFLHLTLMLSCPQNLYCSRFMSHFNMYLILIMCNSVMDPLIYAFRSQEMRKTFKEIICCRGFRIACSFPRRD

Row | Structure (SMILES) | EC50 (Melanocortin receptor 4 [1]) | EC50 (Melanocortin receptor 3 [2]) | EC50 (Melanocortin receptor 5 [3]) | IC50 (Melanocortin receptor 4 [4]) | IC50 (Melanocortin receptor 5 [5]) | IC50 (Melanocortin receptor 3 [6]) | EC50 (Melanocortin receptor 5 [7]) | EC50 (Melanocortin receptor 4 [8]) | Ki (Melanocortin receptor 4 [9]) | Ki (Melanocortin receptor 5 [10]) | Ki (Melanocortin receptor 3 [11])
1 | CC(=O)N[C@H]1CSSC[C@@H](C(=O)N2CCC[C@H]2C(=O)N2CCC[C@H]2C(=O)N[C@@H](CCCCN)C(=O)N[C@@H](CC(=O)O)C(N)=O)NC(=O)[C@H](Cc2c[nH]c3ccccc23)NC(=O)[C@H](CCCN=C(N)N)NC(=O)[C@@H](Cc2ccc3ccccc3c2)NC(=O)[C@H](Cc2c[nH]cn2)NC(=O)[C@H](CCC(=O)O)NC1=O | 0.0061 µM | > 10 µM | 0.19 µM | 0.0034 µM | 0.18 µM | 0.13 µM | – | – | – | – | –
2 | CC(=O)N[C@H]1CSSC[C@H](C(=O)N2CCC[C@H]2C(=O)N2CCC[C@H]2C(=O)N[C@@H](CCCCN)C(=O)N[C@@H](CC(=O)O)C(N)=O)NC(=O)[C@H](Cc2c[nH]c3ccccc23)NC(=O)[C@H](CCCNC(=N)N)NC(=O)[C@@H](Cc2ccccc2)NC(=O)[C@H](Cc2c[nH]cn2)NC(=O)[C@H](CCC(=O)O)NC1=O | > 10 µM | > 10 µM | > 10 µM | > 10 µM | 0.01 µM | 5.6 µM | – | – | – | – | –
3 | CC(=O)N[C@@H]1CSSC[C@@H](C(=O)N2CCC[C@H]2C(=O)N2CCC[C@H]2C(=O)N[C@@H](CCCCN)C(=O)N[C@@H](CC(=O)O)C(N)=O)NC(=O)[C@H](Cc2c[nH]c3ccccc23)NC(=O)[C@H](CCCN=C(N)N)NC(=O)[C@@H](Cc2ccc3ccccc3c2)NC(=O)[C@H](Cc2c[nH]cn2)NC(=O)[C@H](CCC(=O)O)NC1=O | > 10 µM | > 10 µM | – | 3.7 µM | 26 µM | 0.2 µM | 0.88 µM | – | – | – | –
4 | CC(=O)N[C@@H]1CSSC[C@@H](C(=O)N2CCC[C@H]2C(=O)N2CCC[C@H]2C(=O)N[C@@H](CCCCN)C(=O)N[C@@H](CC(=O)O)C(N)=O)NC(=O)[C@H](Cc2c[nH]c3ccccc23)NC(=O)[C@H](CCCNC(=N)N)NC(=O)[C@@H](Cc2ccccc2)NC(=O)[C@H](Cc2c[nH]cn2)NC(=O)[C@H](CCC(=O)O)NC1=O | > 10 µM | > 10 µM | > 10 µM | 37 µM | 0.073 µM | 0.62 µM | – | – | – | – | –
5 | CC(=O)N[C@@H]1C(=O)N[C@@H](CCC(=O)O)C(=O)N[C@@H](Cc2c[nH]cn2)C(=O)N[C@H](Cc2ccc3ccccc3c2)C(=O)N[C@@H](CCCN=C(N)N)C(=O)N[C@@H](Cc2c[nH]c3ccccc23)C(=O)N[C@H](C(=O)N2CCC[C@H]2C(=O)N2CCC[C@H]2C(=O)N[C@@H](CCCCN)C(=O)N[C@@H](CC(=O)O)C(N)=O)CSSC1(C)C | > 10 µM | > 10 µM | > 10 µM | 0.75 µM | 0.094 µM | 0.003 µM | – | – | – | – | –
6 | CC(=O)N[C@H]1CC(=O)NCCCC[C@@H](C(=O)N2CCC[C@H]2C(=O)N2CCC[C@H]2C(=O)N[C@@H](CCCCN)C(=O)N[C@@H](CC(=O)O)C(N)=O)NC(=O)[C@H](Cc2c[nH]c3ccccc23)NC(=O)[C@H](CCCNC(=N)N)NC(=O)[C@@H](Cc2ccccc2)NC(=O)[C@H](Cc2c[nH]cn2)NC(=O)[C@H](CCC(=O)O)NC1=O | > 10 µM | > 10 µM | > 10 µM | > 10 µM | > 10 µM | > 1 µM | – | – | – | – | –
7 | CC(=O)N[C@H]1CSSC[C@@H](C(=O)N2CCC[C@H]2C(=O)N2CCC[C@H]2C(=O)N[C@@H](CCCCN)C(=O)N[C@@H](CC(=O)O)C(N)=O)NC(=O)[C@H](Cc2c[nH]c3ccccc23)NC(=O)[C@H](CCCNC(=N)N)NC(=O)[C@@H](Cc2ccc3ccccc3c2)NC(=O)[C@@H]2CCCN2C(=O)[C@H](CCC(=O)O)NC1=O | – | > 10 µM | > 10 µM | 17 µM | 97 µM | 0.031 µM | – | > 10 µM | – | – | –
8 | CC(=O)N[C@H]1CSSC[C@@H](C(=O)N2CCC[C@H]2C(=O)N2CCC[C@H]2C(=O)N[C@@H](CCCCN)C(=O)N[C@@H](CC(=O)O)C(N)=O)NC(=O)[C@H](Cc2c[nH]c3ccccc23)NC(=O)[C@H](CCCNC(=N)N)NC(=O)[C@@H](Cc2ccccc2)NC(=O)[C@@H]2CCCN2C(=O)[C@H](CCC(=O)O)NC1=O | > 10 µM | 0.401 µM | – | 3.3 µM | 0.2 µM | > 1 µM | 0.38 µM | – | – | – | –
9 | CC(=O)N[C@H]1CSSC[C@H](C(=O)N2CCC[C@H]2C(=O)N2CCC[C@H]2C(=O)N[C@@H](CCCCN)C(=O)N[C@@H](CC(=O)O)C(N)=O)NC(=O)[C@H](Cc2c[nH]c3ccccc23)NC(=O)[C@H](CCCN=C(N)N)NC(=O)[C@@H](Cc2ccc3ccccc3c2)NC(=O)[C@H](Cc2c[nH]cn2)NC(=O)[C@H](CCC(=O)O)NC1=O | > 10 µM | > 10 µM | > 10 µM | 40 µM | 15 µM | 2.9 µM | – | – | – | – | –
10 | CC(=O)N[C@@H]1C(=O)N[C@@H](CCC(=O)O)C(=O)N[C@@H](Cc2c[nH]cn2)C(=O)N[C@H](Cc2ccccc2)C(=O)N[C@@H](CCCN=C(N)N)C(=O)N[C@@H](Cc2c[nH]c3ccccc23)C(=O)N[C@H](C(=O)N2CCC[C@H]2C(=O)N2CCC[C@H]2C(=O)N[C@@H](CCCCN)C(=O)N[C@@H](CC(=O)O)C(N)=O)CSSC1(C)C | 0.0063 µM | 0.0028 µM | > 10 µM | 1.1 µM | 27 µM | 0.43 µM | – | – | – | – | –
11 | CC(=O)N[C@H]1CSSC[C@@H](C(=O)N2CCC[C@H]2C(=O)N2CCC[C@H]2C(=O)N[C@@H](CCCCN)C(=O)N[C@@H](CC(=O)O)C(N)=O)NC(=O)CNC(=O)[C@H](Cc2c[nH]c3ccccc23)NC(=O)[C@H](CCCNC(=N)N)NC(=O)[C@@H](Cc2ccc3ccccc3c2)NC(=O)[C@H](Cc2c[nH]cn2)NC(=O)[C@H](CCC(=O)O)NC1=O (Ac-CEH[d2Nal]RWGCPPKD-NH2; disulfide 1-8) | – | – | – | – | – | – | – | – | 0.0031 µM | 0.694 µM | 0.054 µM
